Test results as given in ChEMBL document CHEMBL1165943, “Design and synthesis of new anticancer pyrimidines with multiple-kinase inhibitory effect” (Bioorg Med Chem, 2010).
Activity calls are given as the source filed them. The calls are words filed in the database; no cut-off is given here.

Legend:
[1] = test system: LOX IMVI; assay: Cytotoxicity against human LOXIMVI cells assessed as cell growth at 0.01 uM after 48 hrs by sulforhodamine B assay; assay type: functional; details: read-out: Activity
[2] = test system: TK-10; assay: Cytotoxicity against human TK10 cells assessed as cell growth at 0.001 uM after 48 hrs by sulforhodamine B assay; assay type: functional; details: TK-10, 48 h, read-out: Activity
[3] = test system: HCT-116; assay: Cytotoxicity against human HCT116 cells assessed as cell growth at 10 uM after 48 hrs by sulforhodamine B assay; assay type: functional; details: HCT-116, 48 h, read-out: Activity
[4] = Cytotoxicity against human Hs 578T cells assessed as cell growth at 0.001 uM after 48 hrs by sulforhodamine B assay; assay type: functional; details: read-out: Activity
[5] = test system: UACC-62; assay: Cytotoxicity against human UACC62 cells assessed as cell growth at 100 nM after 48 hrs by sulforhodamine B assay; assay type: functional; details: UACC-62, 48 h, read-out: Activity
[6] = test system: SNB-19; assay: Cytotoxicity against human SNB19 cells assessed as cell growth at 100 nM after 48 hrs by sulforhodamine B assay; assay type: functional; details: SNB-19, 48 h, read-out: Activity
[7] = test system: HT-29; assay: Cytotoxicity against human HT-29 cells assessed as cell growth at 1 uM after 48 hrs by sulforhodamine B assay; assay type: functional; details: HT-29, 48 h, read-out: Activity
[8] = Cytotoxicity against human Hs 578T cells assessed as cell growth at 10 uM after 48 hrs by sulforhodamine B assay; assay type: functional; details: read-out: Activity
[9] = test system: MOLT-4; assay: Cytotoxicity against human MOLT4 cells assessed as cell growth at 1 uM after 48 hrs by sulforhodamine B assay; assay type: functional; details: MOLT-4, 48 h, read-out: Activity
[10] = test system: TK-10; assay: Cytotoxicity against human TK10 cells assessed as cell growth at 0.01 uM after 48 hrs by sulforhodamine B assay; assay type: functional; details: TK-10, 48 h, read-out: Activity
[11] = test system: RXF 393; assay: Growth inhibition of human RXF393 cells after 48 hrs by sulforhodamine B assay; assay type: functional, cell-based
How it was run: (§1)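 Cells grown in RPMI 1640 with 5% FBS and 2 mM L-glutamine, seeded at 5,000–40,000 cells/well according to doubling time. After 24 h, time-zero plates are TCA-fixed. Five concentrations (10-fold or ½log dilutions, DMSO stocks) are applied for 48 h at 37 °C, 5% CO₂. Cells are TCA-fixed, SRB-stained and read at 515 nm. IC₅₀ is taken from [(Ti−Tz)/(C−Tz)]×100 = 50.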

[12] = test system: T47D; assay: Cytotoxicity against human T47D cells assessed as cell growth at 0.01 uM after 48 hrs by sulforhodamine B assay; assay type: functional; details: read-out: Activity
[13] = test system: NCI-H322M; assay: Cytotoxicity against human NCI-H322M cells assessed as cell growth at 1 uM after 48 hrs by sulforhodamine B assay; assay type: functional; details: read-out: Activity
[14] = test system: COLO 205; assay: Cytotoxicity against human COLO205 cells assessed as cell growth at 0.01 uM after 48 hrs by sulforhodamine B assay; assay type: functional; details: COLO 205, 48 h, read-out: Activity
How it was run: (§2)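 Cells grown in RPMI 1640 with 5% FBS and 2 mM L-glutamine, seeded at 5,000–40,000 cells/well by doubling time. Time-zero plates TCA-fixed after 24 h. Five concentrations (10-fold or half-log dilutions from DMSO stock) added; 48 h at 37 °C, 5% CO2. Cold TCA fixation (final 10%, 60 min, 4 °C), 0.4% SRB stain, dye solubilized in 10 mM trizma base, A515.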

[15] = test system: EKVX; assay: Growth inhibition of human EKVX cells after 48 hrs by sulforhodamine B assay; assay type: functional, cell-based; details: for CC50: read-out: LC50 (the source's name); how it was run: as §1
[16] = test system: HT-29; assay: Cytotoxicity against human HT-29 cells assessed as cell growth at 0.01 uM after 48 hrs by sulforhodamine B assay; assay type: functional; details: HT-29, 48 h, read-out: Activity
[17] = test system: TK-10; assay: Growth inhibition of human TK10 cells after 48 hrs by sulforhodamine B assay; assay type: functional, cell-based; details: TK-10, 48 h; for CC50: read-out: LC50 (the source's name); how it was run: as §1
[18] = test system: TK-10; assay: Cytotoxicity against human TK10 cells assessed as cell growth at 100 nM after 48 hrs by sulforhodamine B assay; assay type: functional; details: TK-10, 48 h, read-out: Activity
[19] = test system: SN12C; assay: Cytotoxicity against human SN12C cells assessed as cell growth at 0.01 uM after 48 hrs by sulforhodamine B assay; assay type: functional; details: read-out: Activity
[20] = test system: K562; assay: Cytotoxicity against human K562 cells assessed as cell growth at 10 uM after 48 hrs by sulforhodamine B assay; assay type: functional; details: K562, 48 h, read-out: Activity
[21] = test system: CAKI-1; assay: Cytotoxicity against human Caki1 cells assessed as cell growth at 10 uM after 48 hrs by sulforhodamine B assay; assay type: functional; details: CAKI-1, 48 h, read-out: Activity; how it was run: as §2
[22] = test system: T47D; assay: Cytotoxicity against human T47D cells assessed as cell growth at 100 nM after 48 hrs by sulforhodamine B assay; assay type: functional; details: read-out: Activity
[23] = test system: HL-60(TB); assay: Cytotoxicity against human HL-60(TB) cells assessed as cell growth at 1 uM after 48 hrs by sulforhodamine B assay; assay type: functional; details: HL-60, 48 h, read-out: Activity
How it was run: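 Five-concentration HL-60(TB) test in RPMI 1640 with 5% FBS and 2 mM L-glutamine. Cells are plated at 5,000–40,000/well and a TCA-fixed time-zero plate is read at drug addition after 24 h. Drug is dissolved in DMSO and given as five 10-fold or ½log dilutions for 48 h at 37 °C, 5% CO2. Settled cells are fixed with TCA, stained with SRB and read at 515 nm.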

[24] = test system: KM12; assay: Growth inhibition of human KM12 cells after 48 hrs by sulforhodamine B assay; assay type: functional, cell-based; details: KM12, 48 h; for CC50: read-out: LC50 (the source's name); how it was run: as §1
[25] = test system: HT-29; assay: Cytotoxicity against human HT-29 cells assessed as cell growth at 100 nM after 48 hrs by sulforhodamine B assay; assay type: functional; details: HT-29, 48 h, read-out: Activity
[26] = test system: SF-539; assay: Growth inhibition of human SF539 cells after 48 hrs by sulforhodamine B assay; assay type: functional, cell-based; details: for CC50: read-out: LC50 (the source's name); how it was run: as §1
[27] = test system: SF-295; assay: Cytotoxicity against human SF295 cells assessed as cell growth at 100 nM after 48 hrs by sulforhodamine B assay; assay type: functional; details: SF-295, 48 h, read-out: Activity
[28] = test system: M14; assay: Cytotoxicity against human M14 cells assessed as cell growth at 0.01 uM after 48 hrs by sulforhodamine B assay; assay type: functional; details: M14, 48 h, read-out: Activity
[29] = test system: A549; assay: Growth inhibition of human A549 cells after 48 hrs by sulforhodamine B assay; assay type: functional, cell-based; details: A549, 48 h; for CC50: read-out: LC50 (the source's name)
How it was run: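 Five-dose SRB assay. Cells in RPMI 1640 with 5% FBS and 2 mM L-glutamine were seeded at 5,000–40,000 cells/well, with a TCA-fixed time-zero plate (Tz) taken at 24 h. Compound stocks were in DMSO, serially diluted 10-fold or ½-log to five concentrations, and incubated 48 h at 37 °C. Plates were stained with SRB and read at 515 nm. IC₅₀ was taken where [(Ti−Tz)/(C−Tz)]×100 = 50.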

With `CC(=O)Nc1cccc(-c2ccc(-c3ccnc(NC(=O)Nc4cc(C(F)(F)F)cc(C(F)(F)F)c4)n3)cn2)c1.Cl` the growth at 0.01 µM [1] was 86%, the growth at 0.001 µM [2] was 103% and the growth at 10 µM [3] was 100%. The growth at 0.001 µM [4] was 90%, the growth at 0.1 µM [5] was 82% and the growth at 0.1 µM [6] was 90%. The growth at 1 µM [7] was -6%, the growth at 10 µM [8] was 18% and the growth at 1 µM [9] was 4%. The growth at 0.01 µM [10] was 102%, the LC50 [11] was “inactive” and the TGI [11] was “inactive”. The IC50 ([11]; rxf 393) was “Not Active”, the growth at 0.01 µM [12] was 80% and the growth at 1 µM [13] was 12%. For the same molecule, the growth at 0.01 µM [14] was 100%, the GI50 [15] was 1.44 µM and the IC50 [15] was 1.44 µM. It also gave a TGI [15] of 5.71 µM, a CC50 [15] greater than 100 µM and a growth at 0.01 µM [16] of 100%. It also gave a GI50 [17] of 16.8 µM, an IC50 [17] of 16.8 µM and a TGI [17] of 39.8 µM. For the same molecule, the CC50 [17] was 94.1 µM, the growth at 0.1 µM [18] was 105% and the growth at 0.01 µM [19] was 96%. It also gave a growth at 10 µM [20] of 19%, a growth at 10 µM [21] of -36% and a growth at 0.1 µM [22] of 42%. The growth at 1 µM [23] was 28%, the GI50 [24] was 2.59 µM and the IC50 [24] was 2.59 µM. For the same molecule, the TGI [24] was 8.01 µM, the CC50 [24] was 27.9 µM and the growth at 0.1 µM [25] was 101%. The GI50 ([26]; Homo sapiens, SF-539, 48 h) was 5.48 µM, the TGI ([26]; Homo sapiens, SF-539, 48 h) was 18.9 µM and the IC50 ([26]; Homo sapiens, SF-539, 48 h, read-out: IC50) was 5.48 µM. It also gave a CC50 ([26]; Homo sapiens, SF-539, 48 h) of 44.3 µM, a growth at 0.1 µM [27] of 57% and a growth at 0.01 µM [28] of 92%. For the same molecule, the GI50 [29] was 1.48 µM, the IC50 [29] was 1.48 µM and the TGI [29] was 12.6 µM. For the same molecule, the CC50 [29] was 41.9 µM.

`CC(=O)c1ccccc1-c1ccc(-c2ccnc(NC(=O)Nc3cc(N4CCOCC4)cc(C(F)(F)F)c3)n2)cn1` gave a growth at 0.01 µM [1] of 106%, a growth at 0.001 µM [2] of 103% and a growth at 10 µM [3] of 66%. It also gave a growth at 0.001 µM [4] of 107%, a growth at 0.1 µM [5] of 90% and a growth at 0.1 µM [6] of 95%. For the same molecule, the growth at 1 µM [7] was 76%, the growth at 10 µM [8] was 13% and the growth at 1 µM [9] was 86%. The growth at 0.01 µM [10] was 117%, the LC50 [11] was “inactive” and the GI50 ([11]; Homo sapiens, RXF 393, 48 h) was greater than 100 µM. The TGI ([11]; Homo sapiens, RXF 393, 48 h) was 3.5 µM, the IC50 ([11]; Homo sapiens, RXF 393, 48 h, read-out: IC50) was 1.27 µM and the growth at 0.01 µM [12] was 102%. The growth at 1 µM [13] was 88%, the growth at 0.01 µM [14] was 114% and the GI50 [15] was greater than 100 µM. For the same molecule, the IC50 [15] was greater than 100 µM, the TGI [15] was greater than 100 µM and the CC50 [15] was greater than 100 µM. For the same molecule, the growth at 0.01 µM [16] was 105%, the GI50 [17] was greater than 100 µM and the IC50 [17] was 5.46 µM. The TGI [17] was greater than 100 µM, the CC50 [17] was greater than 100 µM and the growth at 0.1 µM [18] was 100%. For the same molecule, the growth at 0.01 µM [19] was 88%, the growth at 10 µM [20] was 103% and the growth at 10 µM [21] was 86%. The growth at 0.1 µM [22] was 8.3%, the growth at 1 µM [23] was 88% and the GI50 [24] was greater than 100 µM. It also gave an IC50 [24] greater than 100 µM, a TGI [24] greater than 100 µM and a CC50 [24] greater than 100 µM. It also gave a growth at 0.1 µM [25] of 98%, a TGI ([26]; Homo sapiens, SF-539, 48 h) greater than 100 µM and a CC50 ([26]; Homo sapiens, SF-539, 48 h) greater than 100 µM. The IC50 ([26]; sf-539) was “Not Active”, the growth at 0.1 µM [27] was 88% and the growth at 0.01 µM [28] was 95%. The GI50 [29] was greater than 100 µM, the IC50 [29] was greater than 100 µM and the TGI [29] was greater than 100 µM. It also gave a CC50 [29] greater than 100 µM.
